In brackets after ≈: the same amount, converted by molar mass.
Tests used:
Salmonella typhi = assay: Minimum inhibitory concentration against Salmonella typhi; format: functional, Salmonella enterica subsp. enterica serovar Typhi; conditions: Salmonella enterica
Klebsiella pneumoniae = assay: Minimum inhibitory concentration against Klebsiella pneumoniae; format: functional
Procedure, shortened: (§1)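 Agar dilution MIC in μg/mL. […] Organisms not run are marked not tested.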

Staphylococcus aureus = assay: Minimum inhibitory concentration against Staphylococcus aureus; format: functional; procedure, shortened: as §1
Streptococcus pyogenes = assay: Minimum inhibitory concentration against Streptococcus pyogenes; format: functional; procedure, shortened: as §1
Escherichia coli = assay: Minimum inhibitory concentration against Escherichia coli; format: functional; procedure, shortened: as §1
Streptococcus pneumoniae = assay: Minimum inhibitory concentration against Streptococcus pneumoniae; format: functional; procedure, shortened: as §1
Klebsiella aerogenes = assay: Minimum inhibitory concentration against Enterobacter aerogenes; format: functional; procedure, shortened: as §1
Haemophilus influenzae [1] = assay: (§2) Minimum inhibitory concentration against Haemophilus influenzae; format: functional; procedure, shortened: as §1
Haemophilus influenzae [2] = assay: as §2; format: functional; procedure, shortened: as §1; remark: listed apart in the source

SMILES	MIC (Salmonella typhi) [µg/mL]	MIC (Klebsiella pneumoniae) [µg/mL]	MIC (Staphylococcus aureus) [µg/mL]	MIC (Streptococcus pyogenes) [µg/mL]	MIC (Escherichia coli) [µg/mL]	MIC (Streptococcus pneumoniae) [µg/mL]	MIC (Klebsiella aerogenes) [µg/mL]	MIC (Haemophilus influenzae [1]) [µg/mL]	MIC (Haemophilus influenzae [2]) [µg/mL]
O=C(Cc1csc2ccc(Cl)cc12)N[C@@H]1C(=O)N2C(C(=O)O)=CCS[C@H]12	> 128	128 (≈ 313 µM)	0.125 (≈ 0.306 µM)	0.03 (≈ 0.0734 µM)	128 (≈ 313 µM)	–	–	–	–
O=C(Cc1noc(C(Cl)(Cl)Cl)n1)N[C@@H]1C(=O)N2C(C(=O)O)=C(Cl)CS[C@H]12	16 (≈ 34.6 µM)	16 (≈ 34.6 µM)	2 (≈ 4.33 µM)	0.25 (≈ 0.541 µM)	64 (≈ 138 µM)	0.5 (≈ 1.08 µM)	> 128	4 (≈ 8.66 µM)	4 (≈ 8.66 µM)
Cc1nc(CC(=O)N[C@@H]2C(=O)N3C(C(=O)O)=C(Cl)CS[C@H]23)c(-c2ccccc2)s1	> 128	> 128	0.125 (≈ 0.278 µM)	0.015 (≈ 0.0333 µM)	> 128	0.06 (≈ 0.133 µM)	> 128	32 (≈ 71.1 µM)	32 (≈ 71.1 µM)
O=C(CSc1nc[nH]n1)N[C@@H]1C(=O)N2C(C(=O)O)=C(Cl)CS[C@H]12	16 (≈ 42.6 µM)	16 (≈ 42.6 µM)	4 (≈ 10.6 µM)	0.5 (≈ 1.33 µM)	16 (≈ 42.6 µM)	2 (≈ 5.32 µM)	> 128	4 (≈ 10.6 µM)	4 (≈ 10.6 µM)
CC1=C(C(=O)O)N2C(=O)[C@@H](NC(=O)Cc3csc4ccccc34)[C@H]2SC1	> 128	> 128	1 (≈ 2.57 µM)	0.5 (≈ 1.29 µM)	> 128	1 (≈ 2.57 µM)	> 128	32 (≈ 82.4 µM)	1 (≈ 2.57 µM)
O=C(Cc1csc(-c2ccccc2)n1)N[C@@H]1C(=O)N2C(C(=O)O)=C(Cl)CS[C@H]12	> 128	–	–	–	–	–	> 128	–	–
O=C(Cc1ccccc1)N[C@@H]1C(=O)N2C(C(=O)O)=C(Cl)CS[C@H]12	4 (≈ 11.3 µM)	–	–	–	–	0.125 (≈ 0.354 µM)	128 (≈ 363 µM)	–	–
O=C(COc1ccc([N+](=O)[O-])cc1)N[C@@H]1C(=O)N2C(C(=O)O)=C(Cl)CS[C@H]12	> 128	> 128	0.25 (≈ 0.604 µM)	0.015 (≈ 0.0362 µM)	> 128	0.03 (≈ 0.0725 µM)	> 128	2 (≈ 4.83 µM)	1 (≈ 2.42 µM)
O=Cc1ccc(OCC(=O)N[C@@H]2C(=O)N3C(C(=O)O)=C(Cl)CS[C@H]23)cc1	> 128	> 128	0.25 (≈ 0.63 µM)	0.015 (≈ 0.0378 µM)	> 128	0.03 (≈ 0.0756 µM)	> 128	2 (≈ 5.04 µM)	1 (≈ 2.52 µM)
O=C(Cc1ccc(F)cc1)N[C@@H]1C(=O)N2C(C(=O)O)=C(Cl)CS[C@H]12	16 (≈ 43.2 µM)	32 (≈ 86.3 µM)	0.5 (≈ 1.35 µM)	0.06 (≈ 0.162 µM)	32 (≈ 86.3 µM)	0.125 (≈ 0.337 µM)	> 128	4 (≈ 10.8 µM)	1 (≈ 2.7 µM)
O=C(COc1ccc(Cl)cc1)N[C@@H]1C(=O)N2C(C(=O)O)=C(Cl)CS[C@H]12	> 128	> 128	0.125 (≈ 0.31 µM)	0.03 (≈ 0.0744 µM)	> 128	0.03 (≈ 0.0744 µM)	> 128	1 (≈ 2.48 µM)	1 (≈ 2.48 µM)
O=C(CSc1nccs1)N[C@@H]1C(=O)N2C(C(=O)O)=C(Cl)CS[C@H]12	16 (≈ 40.8 µM)	16 (≈ 40.8 µM)	1 (≈ 2.55 µM)	0.25 (≈ 0.638 µM)	32 (≈ 81.7 µM)	0.5 (≈ 1.28 µM)	> 128	–	–
COc1ccc(OCC(=O)N[C@@H]2C(=O)N3C(C(=O)O)=C(Cl)CS[C@H]23)cc1	> 128	> 128	0.25 (≈ 0.627 µM)	0.06 (≈ 0.15 µM)	> 128	0.125 (≈ 0.313 µM)	> 128	2 (≈ 5.01 µM)	2 (≈ 5.01 µM)

— ChEMBL document CHEMBL1123986, “Oral absorption of cephalosporin antibiotics. 2. Expanded structure-activity relationships of 7-(arylacetamido)-3-substituted cephalosporins” (1988)
